According to ChEMBL document CHEMBL3580573, “Ibogan, tacaman, and cytotoxic bisindole alkaloids from tabernaemontana. Cononusine, an iboga alkaloid with unusual incorporation of a pyrrolidone moiety” (J Nat Prod, 2015):

What was measured:
KB [1] = test: Cytotoxicity against vincristine-resistant human KB cells assessed as growth inhibition after 72 hrs by MTT assay in presence of vincristine; format: functional, cell-based
KB [2] = test: Cytotoxicity against vincristine-resistant human KB cells assessed as growth inhibition after 72 hrs by MTT assay; format: functional, cell-based
KB [3] = test: Cytotoxicity against vincristine-sensitive human KB cells assessed as growth inhibition after 72 hrs by MTT assay; format: functional, cell-based
HCT-116 [4] = test: Induction of apoptosis in human HCT116 cells assessed as necrotic cells at IC50 after 48 hrs by annexin V-FITC/propidium iodide staining-based flow cytometric analysis (reference value: 1.84%); format: functional
HCT-116 [5] = test: Induction of apoptosis in human HCT116 cells assessed as late apoptotic cells at 2 times IC50 after 48 hrs by annexin V-FITC/propidium iodide staining-based flow cytometric analysis (reference value: 2.27%); format: functional
MDA-MB-468 [6] = test: Induction of apoptosis in human MDA-MB-468 cells assessed as viable cells at IC50 after 48 hrs by annexin V-FITC/propidium iodide staining-based flow cytometric analysis (reference value: 92.9%); format: functional
HCT-116 [7] = test: Induction of apoptosis in human HCT116 cells assessed as necrotic cells at 2 times IC50 after 48 hrs by annexin V-FITC/propidium iodide staining-based flow cytometric analysis (reference value: 1.84%); format: functional
MDA-MB-468 [8] = test: Induction of apoptosis in human MDA-MB-468 cells assessed as early apoptotic cells at 2 times IC50 after 48 hrs by annexin V-FITC/propidium iodide staining-based flow cytometric analysis (reference value: 3.24%); format: functional
HCT-116 [9] = test: Induction of apoptosis in human HCT116 cells assessed as early apoptotic cells at IC50 after 48 hrs by annexin V-FITC/propidium iodide staining-based flow cytometric analysis (reference value: 1.45%); format: functional
HCT-116 [10] = test: Cytotoxicity against human HCT116 cells assessed as growth inhibition after 72 hrs by MTT assay; format: functional, cell-based; conditions: HCT-116, 72 h
MDA-MB-468 [11] = test: Induction of apoptosis in human MDA-MB-468 cells assessed as late apoptotic cells at 2 times IC50 after 48 hrs by annexin V-FITC/propidium iodide staining-based flow cytometric analysis (reference value: 3.65%); format: functional
HCT-116 [12] = test: Induction of apoptosis in human HCT116 cells assessed as late apoptotic cells at IC50 after 48 hrs by annexin V-FITC/propidium iodide staining-based flow cytometric analysis (reference value: 2.27%); format: functional
MDA-MB-468 [13] = test: Induction of apoptosis in human MDA-MB-468 cells assessed as necrotic cells at IC50 after 48 hrs by annexin V-FITC/propidium iodide staining-based flow cytometric analysis (reference value: 0.25%); format: functional
HCT-116 [14] = test: Cell cycle arrest in human HCT116 cells assessed as accumulation at pre-G1 phase at IC50 to 2 times IC50 after 48 hrs relative to control; format: functional
Procedure, shortened: (§1)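 Cells were exposed for 48 h, then analysed by flow-cytometric cell cycle profiling. Pre-G1 events were scored and compared with untreated control, with significance at p < 0.05.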

HCT-116 [15] = test: Induction of apoptosis in human HCT116 cells assessed as viable cells at IC50 after 48 hrs by annexin V-FITC/propidium iodide staining-based flow cytometric analysis (reference value: 94.4%); format: functional
HCT-116 [16] = test: Induction of apoptosis in human HCT116 cells assessed as viable cells at 2 times IC50 after 48 hrs by annexin V-FITC/propidium iodide staining-based flow cytometric analysis (reference value: 94.4%); format: functional
MDA-MB-468 [17] = test: Induction of apoptosis in human MDA-MB-468 cells assessed as necrotic cells at 2 times IC50 after 48 hrs by annexin V-FITC/propidium iodide staining-based flow cytometric analysis (reference value: 0.25%); format: functional
MDA-MB-468 [18] = test: Induction of apoptosis in human MDA-MB-468 cells assessed as viable cells at 2 times IC50 after 48 hrs by annexin V-FITC/propidium iodide staining-based flow cytometric analysis (reference value: 92.9%); format: functional
MCF7 = test: Cytotoxicity against human MCF7 cells assessed as growth inhibition after 72 hrs by MTT assay; format: functional, cell-based; conditions: MCF7, 72 h
HT-29 = test: Cytotoxicity against human HT-29 cells assessed as growth inhibition after 72 hrs by MTT assay; format: functional, cell-based; conditions: HT-29, 72 h
MDA-MB-468 [19] = test: Induction of apoptosis in human MDA-MB-468 cells assessed as early apoptotic cells at IC50 after 48 hrs by annexin V-FITC/propidium iodide staining-based flow cytometric analysis (reference value: 3.24%); format: functional
MDA-MB-468 [20] = test: Induction of apoptosis in human MDA-MB-468 cells assessed as late apoptotic cells at IC50 after 48 hrs by annexin V-FITC/propidium iodide staining-based flow cytometric analysis (reference value: 3.65%); format: functional
MDA-MB-468 [21] = test: Cytotoxicity against human MDA-MB-468 cells assessed as growth inhibition after 72 hrs by MTT assay; format: functional, cell-based; conditions: MDA-MB-468, 72 h
HCT-116 [22] = test: Induction of apoptosis in human HCT116 cells assessed as early apoptotic cells at 2 times IC50 after 48 hrs by annexin V-FITC/propidium iodide staining-based flow cytometric analysis (reference value: 1.45%); format: functional
A549 = test: Cytotoxicity against human A549 cells assessed as growth inhibition after 72 hrs by MTT assay; format: functional, cell-based; conditions: A549, 72 h
MDA-MB-468 [23] = test: Cell cycle arrest in human MDA-MB-468 cells assessed as accumulation at pre-G1 phase at IC50 to 2 times IC50 after 48 hrs relative to control; format: functional; procedure, shortened: as §1

CC[C@H]1C[C@H]2C[C@H]3c4[nH]c5cc(C6CCC(=O)N6)c(OC)cc5c4CCN(C2)[C@@H]13 (stereo partly specified)
IC50 (KB [1]): > 25 µg/mL | IC50 (KB [2]): > 25 µg/mL | IC50 (KB [3]): > 25 µg/mL

CC[C@H]1C[C@H]2C[C@@H]3[C@H]1N(C2)C[C@@H](O)[C@@]31Nc2ccc(OC)cc2C1=O
IC50 (KB [1]): 53200 nM | IC50 (KB [2]): > 25 µg/mL | IC50 (KB [3]): > 25 µg/mL

C/C=C1/CN2[C@H]3C[C@H]1C1(C(=O)OC)C[C@]4(C[C@@H]21)c1ccccc1N(C)[C@H]34 (stereo partly specified)
IC50 (KB [1]): 2620 nM | IC50 (KB [2]): > 25 µg/mL | IC50 (KB [3]): > 25 µg/mL

CC[C@]1(O)C[C@@H]2CC(=O)n3c4c(c5ccccc53)CCN(C1)[C@@H]42
IC50 (KB [1]): > 25 µg/mL | IC50 (KB [2]): > 25 µg/mL | IC50 (KB [3]): > 25 µg/mL

CC[C@H]1C[C@H]2C[C@H]3c4[nH]c5ccc(OC)cc5c4C(=O)CN(C2)[C@@H]13
IC50 (KB [1]): > 25 µg/mL | IC50 (KB [2]): > 25 µg/mL | IC50 (KB [3]): > 25 µg/mL

C/C=C1/C[N+]2(CCl)CC[C@]34C(=C(C=O)[C@H]1C[C@@H]32)Nc1ccccc14.[Cl-] (stereo partly specified)
IC50 (KB [1]): > 25 µg/mL | IC50 (KB [2]): > 25 µg/mL | IC50 (KB [3]): > 25 µg/mL

C/C=C1/CN(C)[C@H]2Cc3c([nH]c4ccccc34)[C@@H](c3cc4[nH]c5c(c4cc3OC)CCN3C[C@H]4C[C@H](CC)[C@H]3[C@H]5C4)C[C@H]1[C@]2(CO)C(=O)OC
Activity (HCT-116 [4]): 3% | Activity (HCT-116 [5]): 72.4% | Activity (MDA-MB-468 [6]): 90.1% | Activity (HCT-116 [7]): 14.5% | Activity (MDA-MB-468 [8]): 21.4% | Activity (HCT-116 [9]): 6.98% | IC50 (HCT-116 [10]): 2910 nM | Activity (MDA-MB-468 [11]): 13.8% | Activity (HCT-116 [12]): 11.4% | Activity (MDA-MB-468 [13]): 0.18% | Activity (HCT-116 [14]): 80% | Activity (HCT-116 [15]): 79.6% | Activity (HCT-116 [16]): 4.85% | Activity (MDA-MB-468 [17]): 1.68% | Activity (MDA-MB-468 [18]): 63.1% | IC50 (MCF7): 4190 nM | IC50 (HT-29): 2570 nM | Activity (MDA-MB-468 [19]): 3.95% | Activity (MDA-MB-468 [20]): 5.76% | IC50 (KB [1]): 980 nM | IC50 (KB [2]): 1210 nM | IC50 (KB [3]): 1390 nM | IC50 (MDA-MB-468 [21]): 2770 nM | Activity (HCT-116 [22]): 8.25% | IC50 (A549): 3060 nM | Activity (MDA-MB-468 [23]): 35%

C/C=C1/CN[C@H]2Cc3c([nH]c4ccccc34)[C@@H](c3cc4[nH]c5c(c4cc3OC)CCN3C[C@H]4C[C@H](CC)[C@H]3[C@H]5C4)C[C@H]1[C@@H]2C(=O)OC
Activity (HCT-116 [4]): 48.4% | Activity (HCT-116 [5]): 43.7% | Activity (MDA-MB-468 [6]): 93% | Activity (HCT-116 [7]): 46.4% | Activity (MDA-MB-468 [8]): 42.5% | Activity (HCT-116 [9]): 7.76% | IC50 (HCT-116 [10]): 2030 nM | Activity (MDA-MB-468 [11]): 32% | Activity (HCT-116 [12]): 22% | Activity (MDA-MB-468 [13]): 0.17% | Activity (HCT-116 [14]): 80% | Activity (HCT-116 [15]): 21.9% | Activity (HCT-116 [16]): 6.4% | Activity (MDA-MB-468 [17]): 2.68% | Activity (MDA-MB-468 [18]): 22.8% | IC50 (MCF7): 3230 nM | IC50 (HT-29): 1580 nM | Activity (MDA-MB-468 [19]): 3.7% | Activity (MDA-MB-468 [20]): 3.15% | IC50 (KB [1]): 1200 nM | IC50 (KB [2]): 1110 nM | IC50 (KB [3]): 950 nM | IC50 (MDA-MB-468 [21]): 700 nM | Activity (HCT-116 [22]): 3.5% | IC50 (A549): 2830 nM | Activity (MDA-MB-468 [23]): 35%

C/C=C1/CN(C)[C@H]2Cc3c([nH]c4ccccc34)[C@@H](c3cc4[nH]c5c(c4cc3OC)CCN3C[C@H]4C[C@H](CC)[C@H]3[C@H]5C4)C[C@H]1[C@@H]2C(=O)OC
IC50 (KB [1]): 800 nM | IC50 (KB [2]): 980 nM | IC50 (KB [3]): 1530 nM

C/C=C1/CN(C)[C@H]2Cc3c([nH]c4ccccc34)[C@@H](c3cc4c(cc3OC)C(=O)[C@@]3(CCN5C[C@H]6C[C@H](CC)[C@H]5[C@H]3C6)N4)C[C@H]1[C@@H]2C(=O)OC
IC50 (KB [1]): 1210 nM | IC50 (KB [2]): 1060 nM | IC50 (KB [3]): 1060 nM
